In ChEMBL document CHEMBL1287725, “N-(8-(3-ethynylphenoxy)octyl-1-deoxynojirimycin suppresses growth and migration of human lung cancer cells” (Bioorg Med Chem Lett, 2010):
Activity calls are given as the source filed them. The calls are words filed in the database; no cut-off is given here.

Experiments:
A549 [1] = experiment: Inhibition of human A549 cell migration at 100 uM after 24 hrs by wound-healing assay; type: functional, cell-based
Summary of the method: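 Confluent A549 monolayers (3 x 10^4 cells seeded overnight, F12K/10% FBS) were scratched with a 200 µl pipette tip and washed. They were incubated at 37 °C in 10% FBS F12K with or without compound, and migration into the wound was photographed at 0 and 24 h.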

A549 [2] = experiment: Antiproliferative activity against human A549 cells after 72 hrs by MTT assay; type: functional, cell-based; details: A549, 72 h
Summary of the method: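 A549 cells (2.5 x 10^3/well) in F12K with 10% FBS, seeded overnight, then exposed to a range of doses for 72 h. MTT was added to a final 0.5 mg/ml for 3 h. Formazan was dissolved in DMSO and absorbance read. Triplicates, three experiments; IC50 given as mean of three experiments.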

A549 [3] = experiment: Effect on surface oligosaccharide expression in human A549 cells assessed as inhibition of binding of L-PHA-[…] to cell surface at 50 uM after 24 hrs by flow cytometry; type: functional, cell-based
A549 [4] = experiment: Induction of apoptosis in human A549 cells assessed as increased mitochondrial membrane depolarization at 100 uM after 48 hrs using JC-1 dye by flow cytometry; type: functional, cell-based
Summary of the method: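 After 48 h exposure, A549 cells were harvested and stained with JC-1. The red-to-green fluorescence shift (green/red ratio) was measured by flow cytometry as mitochondrial depolarisation. Mean ± SD, n=3.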

A549 [5] = experiment: Cell cycle arrest in human A549 cells assessed as accumulation at S phase at 100 uM after 24 hrs using propidium iodide staining by flow cytometry relative to control; type: functional
Summary of the method: (§1)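 A549 cells were seeded overnight in F12K/10% FBS, then treated 24 h. They were harvested with trypsin-EDTA, fixed in 70% ethanol at −20 °C for at least 2 h, and treated with RNase A 200 µg/ml at 25 °C for 30 min. Staining was with propidium iodide 50 µg/ml for 30 min at 4 °C. 10,000 nuclei per sample were scored by flow cytometry for G1, S and G2/M percentages. Triplicate, repeated three times.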

A549 [6] = experiment: Cell cycle arrest in human A549 cells assessed as accumulation at G1 phase at 100 uM after 24 hrs using propidium iodide staining by flow cytometry relative to control; type: functional; summary of the method: as §1
A549 [7] = experiment: Cell cycle arrest in human A549 cells assessed as accumulation at G2/M phase at 50 uM after 24 hrs using propidium iodide staining by flow cytometry relative to control; type: functional; summary of the method: as §1
A549 [8] = experiment: Inhibition of human A549 cell migration assessed as disruption of actin assembly at 100 uM after 24 hrs by TRITC-phalloidin staining; type: functional, cell-based
Summary of the method: (§2)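 A549 cells on glass coverslips were seeded overnight, then exposed 24 h. They were fixed with 4% paraformaldehyde, permeabilised with 0.1% Triton X-100, blocked with 1% BSA, and stained 60 min with TRITC-phalloidin for F-actin. Stress fibres were examined by confocal microscopy (100x oil). Repeated three times.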

A549 [9] = experiment: Induction of apoptosis in human A549 cells at 50 uM after 24 to 72 hrs using annexin V and propidium iodide staining by flow cytometry; type: functional, cell-based
Summary of the method: (§3)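 A549 cells were seeded and, the next day, treated in complete medium at 0, 50 or 100 µM for 24, 48 and 72 h. Cells were collected and washed twice with DPBS, then stained with an annexin V-FITC/propidium iodide kit. Annexin V-positive cells were quantified by flow cytometry. Triplicate, repeated three times.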

A549 [10] = experiment: Induction of apoptosis in human A549 cells at 100 uM after 24 to 72 hrs using annexin V and propidium iodide staining by flow cytometry; type: functional, cell-based; summary of the method: as §3
A549 [11] = experiment: Cell cycle arrest in human A549 cells assessed as accumulation at S phase at 50 uM after 24 hrs using propidium iodide staining by flow cytometry relative to control; type: functional; summary of the method: as §1
A549 [12] = experiment: Cell cycle arrest in human A549 cells assessed as accumulation at G1 phase at 50 uM after 24 hrs using propidium iodide staining by flow cytometry relative to control; type: functional; summary of the method: as §1
A549 [13] = experiment: Inhibition of human A549 cell migration assessed as prevention of actin stress fibre formation at 100 uM after 24 hrs by TRITC-phalloidin staining; type: functional, cell-based; summary of the method: as §2
A549 [14] = experiment: Cell cycle arrest in human A549 cells assessed as accumulation at G2/M phase at 100 uM after 24 hrs using propidium iodide staining by flow cytometry relative to control; type: functional; summary of the method: as §1

Row | IC50 (A549 [2]) [µM] | Compound | inhibition (A549 [1]) | inhibition (A549 [3]) | Activity (A549 [4]) | Activity (A549 [5]) [%] | Activity (A549 [6]) [%] | Activity (A549 [7]) [%] | inhibition (A549 [8]) | Activity (A549 [9]) | Activity (A549 [10]) | Activity (A549 [11]) [%] | Activity (A549 [12]) [%] | inhibition (A549 [13]) | Activity (A549 [14]) [%]
1 | > 1000 | C#Cc1cccc(OC)c1 | inactive |  |  |  |  |  |  |  |  |  |  |  | 
2 | 51.2 | C#Cc1cccc(OCCCCCCCCN2C[C@H](O)[C@@H](O)[C@H](O)[C@H]2CO)c1 | Active | Active | Active | 4.85 | 89.1 | 9.97 | Active | Active | Active | 13.93 | 77.69 | Active | 5.44
3 | > 1000 | OC[C@H]1NC[C@H](O)[C@@H](O)[C@@H]1O [DUVOGLUSTAT] | inactive | Active |  |  |  |  |  |  |  |  |  |  | 
